# ABHD4 inh: ABHD4 (mouse) inhibition, primary FP screen; Q8VD66; purified mABHD4, FP-Rh probe fluorescence polarization; inhibition, % at 8.92 µM; actives 0.54% (n = 370,000);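 active means inhibition exceeding the mean over every tested compound plus 3 SD, cut at about 30% in these data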
#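 Test system: mABHD4 protein; Read-out basis: % inhibition; Incubation: 45 min + 60 min at 25 °C; Repeats: single replicate; Technique: fluorescence polarization with parallel and perpendicular emission, 525/598 nm; Compound: 8.92 µM, single dose; Benchmarks: full inhibition S159A mutant plus DMSO, zero as sample-well median.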
# HTRA1 inhibitor: inhibitors of human serine peptidase HTRA1; Q92743; recombinant HTRA1, FP-rhodamine activity-based probe, fluorescence polarization; inhibition, % at 5.96 µM; actives 0.5% (n = 340,000); AID 504803; in the data active means inhibition above about 36%
# SIAE primary: human SIAE inhibition, primary screen. SIAE FP-Rh probe binding, fluorescence polarization. inhibition, % at 9.66 µM. actives 0.69% (n = 370,000). AID 1053197;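 active means inhibition above a cutoff: mean of compounds within the control limits plus 3 SD of those, cut at about 17% in these data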
# JMJD2C inh: blocks human GASC-1 demethylase activity | GST-JMJD2C(1-420) H3K9me3 demethylation, DELFIA europium | actives 0.069% (n = 330,000) | inhibition, % at 2.35 µM | AID 2099;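 active means more than half of a compound's replicate wells show inhibition beyond 50%, single wells judged on their own value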;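 further: signal counts dimethyl H3K9 product captured on neutravidin plate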
# Target sequence (Q9H3R0 1-420 limits assumed): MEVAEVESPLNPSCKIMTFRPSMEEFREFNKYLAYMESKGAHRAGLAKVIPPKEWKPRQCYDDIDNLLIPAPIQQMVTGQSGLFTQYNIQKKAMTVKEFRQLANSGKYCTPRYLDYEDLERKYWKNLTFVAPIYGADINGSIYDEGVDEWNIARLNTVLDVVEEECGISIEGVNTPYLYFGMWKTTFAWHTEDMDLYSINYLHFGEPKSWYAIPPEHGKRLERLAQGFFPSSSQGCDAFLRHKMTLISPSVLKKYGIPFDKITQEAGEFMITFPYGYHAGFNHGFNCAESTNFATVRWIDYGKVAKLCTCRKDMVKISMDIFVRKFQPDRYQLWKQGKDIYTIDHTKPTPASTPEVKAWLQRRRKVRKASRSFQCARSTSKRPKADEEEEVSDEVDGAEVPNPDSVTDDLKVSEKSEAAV
# PRMT1 inh: PRMT1 (human) inhibition, primary screen. Q99873. recombinant PRMT1, activity-based probe fluorescence polarization. inhibition, % at 2.79 µM. actives 1.3% (n = 370,000). AID 652257;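 active means inhibition above about 21% made by adding two undisclosed values, limit read from the data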
# PRMT1 confirm: PRMT1 (human) inhibition, FP confirmation. recombinant His-PRMT1, activity-based probe fluorescence polarization. shares compounds with PRMT1 inh. inhibition, % at 2.79 µM. AID 687036. actives 42% (n = 3,300);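 active means mean inhibition across replicates above the hit cutoff derived for the earlier primary screen, cut at about 22% in these data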
# A number is an active result; i = inactive; nt = no result shown. Only some compounds are listed: those with a hit (about 2.4% of all), similar ones and a draw of the others.
SMILES,ABHD4 inh,HTRA1 inhibitor,SIAE primary,JMJD2C inh,PRMT1 inh,PRMT1 confirm
Cc1ccc(-c2nc3ccccn3c2Nc2ccccc2)o1,i,i,i,i,49.2,i
CC1CCCN(C(=O)c2nn(C)c3c2CSc2ccccc2-3)C1 (stereo unspecified),i,i,i,i,31.3,37.1
NCCc1nnc(SCC(=O)Nc2cccc(Cl)c2)o1,i,i,i,i,25,i
COC(=O)[C@]12C[C@H](CC(=O)N3CCCCC3)C(=O)N(Cc3ccc4c(c3)OCO4)C1=C[C@H](C(C)C)O[C@@H]2C1CC1,i,nt,i,nt,i,nt
O=C(CCN1C(=O)/C(=C/c2ccco2)SC1=S)Nc1ccc(C(=O)O)c(O)c1,i,i,i,i,39,30
Cc1ccc(C)c2[nH]c(=O)c(CN(Cc3ccc4c(c3)OCO4)Cc3nnnn3Cc3ccco3)cc12,i,i,i,i,28,i
CC1CCCC(NC2CCCCNC2=O)C1 (stereo unspecified),i,i,i,i,27.2,i
N#CC1=C(S)N=C(N)C(c2nc(-c3ccccc3)cs2)C12CCCCC2 (stereo unspecified),i,i,i,i,i,nt
O=C(CSc1nc2c(c(=O)[nH]1)CCCC2)N1CCOCC1,i,nt,i,nt,i,nt
COC(=O)C1=CN(c2ccc(C(C)(C)C)cc2)C(N)=C(C#N)C1c1cccc2ccccc12 (stereo unspecified),i,nt,i,nt,i,nt
Nc1c(C(=O)Nc2ccc(Cl)c(Cl)c2)sc2nc(-c3cccnc3)ccc12,i,nt,i,i,26.4,i
Oc1c(CN2CCOCC2)cc(CN2CCOCC2)c(O)c1O,i,i,i,nt,35,83
COC(=O)C[C@H]1CC[C@H]2[C@H](COc3ccc(NC(=O)Nc4ccccc4F)cc3C(=O)N2C)O1,i,nt,i,nt,i,nt
CN1OC[C@@H]2CN(C(=O)CCc3ccccc3)[C@H](c3cccc(Oc4ccccc4)c3)C[C@@H]21,i,i,i,nt,i,nt
O=C(NCCO)c1ccc(Cl)c(Cl)c1,i,i,i,i,i,nt
Cc1ccc(/C=c2\sc3n(c2=O)CN(c2cccc(Br)c2)CN=3)o1,i,i,i,i,34,i
COC(=O)c1cc(N2CCN(C)CC2)nc2ccccc12,i,i,i,i,82.8,i
COc1ccc(N2C(=O)CC(Sc3nnc(-c4ccccc4)o3)C2=O)cc1 (stereo unspecified),i,i,i,i,63,39
Cc1ccc(C)c(S(=O)(=O)N2CCN(Cc3cc4c(cc3O)OCO4)CC2)c1,i,i,i,i,45,i
O=C(O)c1cccc2c1C(=O)c1ccc(N3CCCC3)cc1S2(=O)=O,i,i,i,i,27,30
O=C(CNS(=O)(=O)c1ccccc1)OCC(=O)c1ccc([N+](=O)[O-])cc1,i,i,i,i,80.0,42.3
CCOC(=O)c1c(C)[nH]c(O)c1C=Nc1ccc(C(F)(F)F)cc1,i,62,i,i,29,i
COCCn1c(C)cc(C(=O)CSc2ccc(NC(C)=O)cc2)c1C,i,i,i,i,24.8,24.5
O=C(CNS(=O)(=O)c1ccccc1)OCC(=O)c1ccc(Br)cc1,i,i,i,i,i,nt
Cc1ccccc1/C=N/Nc1nc2ccccc2[nH]1,i,i,i,i,i,nt
SMILES,ABHD4 inh,HTRA1 inhibitor,SIAE primary,JMJD2C inh,PRMT1 inh,PRMT1 confirm
Cn1c(=S)c2[nH]c(SCCN3CCCC3)nc2n(C)c1=O,i,i,i,i,i,nt
CC(=O)OCC1=C(C(=O)O)N2C(=O)C(NC(=O)c3ccc(COc4c(C)cccc4Cl)o3)C2SC1 (stereo unspecified),i,i,i,i,47.1,i
CC(C)C[C@H]1C(=O)N2CCC[C@H]2[C@]2(O)O[C@](NC(=O)C3C=C4c5cccc6[nH]c(Br)c(c56)C[C@H]4N(C)C3)(C(C)C)C(=O)N12 (stereo partly specified),i,i,i,i,i,nt
CN(C)CC(=O)N[C@@H]1C[C@@H]2O[C@@H](CO)CC[C@@H]2O[C@@H]1CCc1ccc(-c2ccc(F)cc2)cc1,i,nt,i,nt,i,nt
O=C(Nc1ccc(N2CCCC2)cc1)c1ccc(Cl)cc1Cl,i,i,i,i,i,nt
O=C(NCC(c1ccco1)N1CCCCC1)C(c1ccccc1)c1ccccc1 (stereo unspecified),i,i,i,i,i,nt
CCCOc1ccc(N2C(=O)CC(N3CCN(c4ccccc4F)CC3)C2=O)cc1 (stereo unspecified),i,i,i,i,i,nt
CCOc1ccc(OCC(O)CNC2CCN(Cc3ccccc3)CC2)cc1 (stereo unspecified),i,i,i,i,i,nt
CCC(CO)Nc1cccc2c1S(=O)(=O)N(Cc1cn(Cc3cccc(C(F)(F)F)c3)nn1)Cc1ccccc1O2 (stereo unspecified),i,nt,i,nt,i,nt
O=C1C(Cl)=C(Nc2ccccc2O)C(=O)N1CCc1ccccc1,i,i,i,i,30,54
Cc1ccc(NC(=O)c2cc(N3C(=O)C=CC3=O)ccc2N2CCOCC2)cc1Cl,i,i,i,i,90,103
O=C1CCC(=O)N1c1ccc(CSc2nc3ccccc3[nH]2)cc1,i,i,i,i,33.1,28.0
O=C(COC(=O)c1ccc(O)cc1O)Nc1ccc2ccccc2c1,i,i,i,i,i,nt
Cc1c(-n2c(O)c(C3=c4ccccc4=NC3=O)sc2=O)c(=O)n(-c2ccccc2)n1C,i,i,i,i,i,nt
Cc1ccc(N2CCN(C(=O)c3ccccc3Br)CC2)c(C)c1,i,i,i,i,i,nt
Cc1cccc(C)c1-n1nnnc1C1(C)CN(S(C)(=O)=O)CC(=O)N1Cc1ccc(F)cc1 (stereo unspecified),i,nt,i,nt,i,nt
O=C(CC(c1ccco1)S(=O)(=O)c1ccccc1)c1ccc(F)cc1 (stereo unspecified),i,i,i,i,28,22
O=C(Cn1sc2ccccc2c1=O)Nc1ccc(F)cc1,i,i,i,nt,91,91
COc1ccc(Cl)cc1NC(=S)N(CCCN1CCOCC1)Cc1cn(C)c2ccccc12,i,i,i,i,34.3,36.6
C=CCN1C(=O)[C@@H](CC(=O)NCCC(C)C)[C@]2(C(=O)OCC)CCCCC/C=C/12,i,nt,i,nt,i,nt
O=C1CC(N2CCN(c3nc4ccccc4s3)CC2)C(=O)N1Cc1cccs1 (stereo unspecified),i,i,i,i,i,nt
CCn1c2ccccc2c2cc(NC(=O)c3ccc(Br)o3)ccc21,i,i,i,i,30.9,45.2
CCOC(=O)C1CCCN(C2CC(=O)N(c3ccccc3)C2=O)C1 (stereo unspecified),i,i,i,i,56.6,i
CC(=O)Nc1ccc(S(=O)(=O)NNC(=O)c2ccc([N+](=O)[O-])cc2)cc1,i,i,i,i,i,nt
COc1ccccc1N1C(=O)c2cccc3c(N(C)CCO)ccc(c23)C1=O,i,i,i,i,66,47
CC(NC(=O)c1ccccc1NC(=O)c1ccncc1)c1ccccc1 (stereo unspecified),i,i,i,i,i,nt
COc1cccc(C(=O)N2CCC(Oc3cccnc3)CC2)c1,i,nt,i,nt,i,nt
